HSV augment – HSV replication enhancement | HSV replication augmentation in cells, fold increase | maximum fold increase | 220,000 compounds, 0.005% hits; in the data active means maximum fold increase above about 1.5; inconclusive means no clear call, values can overlap the other calls; tested in PC3 cells
MT stabilizer – stabilizes microtubules in HeLa cells; 200,000 compounds, 0.83% hits; % tubulin-high responders, % at 10 µM; HeLa tubulin immunostaining HCS, 24 h; share of cells brighter than vehicle mean+2SD;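 active means plate Z-score above 3 for both tubulin-high and condensed-nucleus cell shares, with cell loss under 80%, at 10 µM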;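 further: anti alpha tubulin signal scored within the nucleus-defined area of each cell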
INS promoter inh – TRM-6 insulin promoter activity inhibition. 130,000 compounds, 0.9% hits. inhibition, % at 2 µM. TRM-6 cells (human fetal islet line), insulin promoter-eGFP reporter, imaging; reporter expression induced with tamoxifen;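 active means inhibition above the mean plus 3 SD, with well images judged a real hit on visual review, cut at about 60% in these data, passing the limit was not always enough; inconclusive means inhibition over the cutoff but images rejected on review; inactive means inhibition not above the cutoff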
b-catenin transl – alters nuclear translocation of beta-catenin in HeLa cells | immunofluorescence imaging | nuclear translocation activity, % at 5 µM | 190,000 compounds, 0.3% hits;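 active means nuclear translocation activity above 50% at 5 µM, with a well cell count of 50 or more; inconclusive means wells under 50 cells across six images, flagged as toxic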;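 further: per-cell ratio of nuclear to cytoplasmic median beta-catenin stain intensity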
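Test system: HeLa cells, endogenous beta-catenin; Compound: single 5 µM dose plus 0.02–20 µM confirmation series; Times: compound exposure 24 h at 37°C; Signal: fluorescence imaging of beta-catenin antibody stain plus DAPI; Read-out: % activation, nuclear-to-cytoplasmic median beta-catenin signal ratio per cell.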
ROMK mod – modulators of human ROMK potassium channel | P48048 | Tet-inducible ROMK, thallium flux fluorescence; actives lie on both sides | B-score at 10 µM | 130,000 compounds, 2% hits;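 active means signal ratio slope over the read window, or its plate-corrected B-score, at least 3 SD from the plate mean, either direction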;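 further: B-score of the F/F0 ratio slope over 7 to 12 s after thallium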
Target sequence (P48048 whole entry, looked up): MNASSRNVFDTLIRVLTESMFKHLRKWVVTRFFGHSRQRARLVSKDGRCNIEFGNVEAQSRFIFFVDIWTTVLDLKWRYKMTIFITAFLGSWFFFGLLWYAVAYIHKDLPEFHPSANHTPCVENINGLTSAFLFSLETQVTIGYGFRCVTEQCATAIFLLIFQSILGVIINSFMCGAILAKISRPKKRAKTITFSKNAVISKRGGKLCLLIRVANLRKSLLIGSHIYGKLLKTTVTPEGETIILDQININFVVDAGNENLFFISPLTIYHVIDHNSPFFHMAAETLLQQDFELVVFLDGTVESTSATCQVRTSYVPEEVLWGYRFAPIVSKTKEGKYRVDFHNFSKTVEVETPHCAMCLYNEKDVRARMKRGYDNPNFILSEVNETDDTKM
ROMK hit retest – human ROMK channel modulation, retest confirmation | 3,000 compounds, 54% hits | ROMK thallium flux, fluorescence ratio; stronger effect = lower value | shares compounds with ROMK mod | AID 1917 | normalized thallium flux (F/F0 slope) at 10 µM;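 active means Flux at 10 µM at least 3 SD below or above vehicle control mean in one or both replicates; inconclusive means no clear call, values can overlap the other calls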
A number is an active result; i = inactive; ? = inconclusive; nt = no result given. A selection: hits, their analogues and other compounds. The true share with any hit is near 2.4%.

SMILES | HSV augment | MT stabilizer | INS promoter inh | b-catenin transl | ROMK mod | ROMK hit retest
COc1ccc(CC(=O)NNC2=Nc3cccc4cccc2c34)cc1OC | i | nt | nt | i | i | nt
CCOc1ccc2nc(C)cc(C(=O)O)c2c1 | i | i | nt | i | 1.9 | i
CCOc1ccc(C(c2c(NC(=O)c3ccccc3)sc(C)c2C)N2CCN(CCO)CC2)cc1 (stereo unspecified) | i | i | i | i | i | nt
Cc1ccc(/C=C2\C(=O)ON=C2c2ccccc2)o1 | i | i | i | i | i | nt
Cc1nnnn1/C(=C\c1ccccc1)C(=O)OCC(=O)NC(C)(C)C | i | i | i | i | -8.2 | 0.043
OCC1(CCOc2ccccc2)CCN(C2Cc3ccccc3C2)CC1 | i | i | nt | i | -3.02 | 0.0576
CCOc1ccc(-c2nc(CN3CCCCC3CCn3cccn3)c(C)o2)cc1 (stereo unspecified) | i | nt | nt | i | nt | nt
Cc1ccc(-c2csc(NC(=O)C[n+]3cc(-c4ccccc4)n4c3CCC4)n2)cc1 | i | nt | nt | i | -6.15 | 0.0601
CCOc1ccccc1NC(=O)N1CCCC(c2nc(-c3ccc(C)o3)no2)C1 (stereo unspecified) | i | i | i | i | i | nt
CC(C)Cn1c(=O)[nH]c(=O)c2c(C(F)(F)F)cc(-c3ccccc3)nc21 | i | nt | nt | i | nt | nt
CN(Cc1cccnc1)C(=O)CC1C(=O)NCCN1Cc1ccc(-c2ccccc2)cc1 (stereo unspecified) | i | i | i | i | i | nt
Cn1c(=O)c2c(nc(N3CCN(Cc4ccccc4)CC3)n2CCCc2ccccc2)n(C)c1=O | i | i | i | i | nt | 0.058
COc1ccc(C(=O)Nc2cccc(OC)c2)cc1 | i | i | i | i | nt | nt
COc1cc(CNCCc2ccc(S(N)(=O)=O)cc2)ccc1OCc1ccc(Cl)cc1 | i | i | nt | i | -2.57 | 0.0582
CCOC(=O)c1cnn(-c2ccc([N+](=O)[O-])cc2)c1N | i | nt | nt | i | nt | nt
CC(C)NC(=O)c1ccc(-n2c(=S)[nH]c3ccccc3c2=O)cc1 | i | i | nt | i | i | nt
Cc1ccc2nc(NC(=O)C(NS(=O)(=O)c3cccc4nsnc34)C(C)C)sc2c1 (stereo unspecified) | i | i | nt | nt | nt | 0.062
NC(=O)c1nsc(C(=O)N(c2cccc(F)c2)C(C(=O)NCC2CCCO2)c2cccs2)c1N (stereo unspecified) | i | i | i | i | i | nt
COCCNc1ccc([N+](=O)[O-])cc1C(=O)Nc1cccc(C)n1 | i | i | nt | i | -5.1 | 0.029
Cc1ccc(C2=NOC(=O)/C2=C\c2ccc(C)o2)cc1 | i | nt | nt | i | -3.7 | 0.039
Cc1cc(C)n(-c2nc(Nc3ccccc3C(F)(F)F)nc(-n3nc(C)cc3C)n2)n1 | i | i | nt | i | nt | ?
CN1C(=O)c2ccccc2C(C(=O)O)C1c1cccc(Cl)c1 (stereo unspecified) | i | i | i | i | 1.6 | i
CCC(C)NC(=S)NNC(=O)c1ccc(C(C)(C)C)cc1 (stereo unspecified) | i | i | nt | i | nt | ?
CN1CCN(CCCN2c3ccccc3Sc3ccc(Cl)cc32)CC1 | i | i | i | i | nt | 0.048
CCO[C@H]1OC(C(N)=O)=C[C@@H](C(C)(C)C)[C@@H]1CCCO | i | nt | nt | nt | nt | nt
SMILES | HSV augment | MT stabilizer | INS promoter inh | b-catenin transl | ROMK mod | ROMK hit retest
CC(C)Sc1nc2sc3c(c2c2nnc(SCC(=O)NCc4ccco4)n12)CCCC3 | i | i | i | i | nt | nt
COc1ccc(CNC(=O)COC(=O)c2ccccn2)cc1 | i | i | i | i | i | nt
Cc1cc(NCCCn2ccnc2)n2ncc(-c3ccccc3)c2n1 | i | i | nt | i | -3.3 | i
N=C(N)SCc1cn(-c2ccccc2)nc1-c1ccc(Br)cc1 | i | i | nt | i | -2.1 | 0.055
Cc1ccc(S(=O)(=O)Nc2ccccc2C(=O)Nc2nc(-c3ccc(F)cc3)cs2)cc1 | i | i | i | i | nt | 0.0571
O=C(NCCc1ccccc1)C(=O)NN=C1CCCC1 | nt | i | i | i | 2.8 | i
CCc1ccc(/C=C2\Oc3c(ccc(O)c3CN3CCN(CCO)CC3)C2=O)cc1 | i | nt | nt | i | nt | 0.049
Cc1nn(C)cc1CNC(=O)c1cnn2c1NC(c1ccc(Br)cc1)CC2C(F)(F)F (stereo unspecified) | i | i | i | i | nt | nt
C/C(=N\NC(=O)c1ccc([N+](=O)[O-])cc1Cl)c1ccccc1 | i | i | nt | i | i | nt
N=c1n(CCO)c2ccccc2n1CCOc1ccc(Cl)cc1Cl | i | i | nt | i | nt | 0.0494
O=C(NCc1ccccc1)c1onc(CSc2ccccc2)c1C(=O)NCC1CC1 | i | nt | nt | i | nt | i
CN(C)S(=O)(=O)c1cccc(-c2nn(-c3ccccc3)cc2/C=C(\C#N)c2nc3ccccc3[nH]2)c1 | i | i | i | i | i | nt
c1ccc(Cn2nnc3c(N4CCCCCC4)ncnc32)cc1 | i | i | nt | i | nt | nt
C/C(=N\Nc1nc(C(=O)O)cs1)c1ccccc1 | i | i | nt | i | nt | i
Cc1ccc(NCc2nnc(SCC(=O)NCc3ccco3)n2CC2CCCO2)cc1Cl (stereo unspecified) | i | i | i | nt | -2.8 | 0.067
C=CCSc1nnc(C)c(/C=C/Nc2ccc(Cl)cc2)n1 | ? | i | nt | i | -3 | 0.046
CCCCCCN1C=CC=C/C1=C/C=C(C#N)C#N | ? | i | i | nt | -6.9 | 0.046
COCCn1cnnc1SCC(=O)Nc1sccc1C(N)=O | i | i | nt | i | i | nt
CC(NCC(O)COCc1ccc(Cl)cc1)c1ccccc1 (stereo unspecified) | i | i | i | nt | -2.03 | 0.0491
CCCn1nnc(NC(=O)COc2ccc(Cl)cc2)n1 | i | i | i | i | i | nt
COc1ccc(C(=O)Nc2cc(C)on2)cc1S(=O)(=O)N1CC(c2ccccc2)CC1=O (stereo unspecified) | i | i | i | i | i | nt
COc1ccccc1N(C)S(=O)(=O)c1ccc(C(=O)OCC(N)=O)cc1 | i | i | i | i | i | nt
O=C(N/N=C/C=C/c1ccccc1)c1n[nH]c2c1CCC2 | nt | 25 | i | 176 | 4 | i
COc1ccc(Nc2nnc(SCC(=O)c3cc(C)n(CC4CCCO4)c3C)s2)cc1 (stereo unspecified) | nt | i | i | i | i | nt
O=C(CSc1nnc(NC(=O)C2CCC2)s1)NC1CC1 | i | i | i | i | i | nt
SMILES | HSV augment | MT stabilizer | INS promoter inh | b-catenin transl | ROMK mod | ROMK hit retest
O=C(c1cccc2ccccc12)N1CCN(c2ccc([N+](=O)[O-])c(N3CCOCC3)c2)CC1 | i | i | nt | i | nt | i
COc1ccccc1C1CCN(c2cc(O)ccc2[N+](=O)[O-])CC1 | i | nt | nt | i | nt | i
O=S1(=O)Cc2cc3ccccc3cc2C1 | i | i | nt | i | i | nt
COc1ccccc1Cn1c(CCCO)nc2ccccc21 | i | i | i | i | -3.75 | ?
NC(=O)C1CCCN(C(=S)Nc2cccc3ccccc23)C1 (stereo unspecified) | i | i | nt | i | nt | nt
O=C(O)C/C=C(/NC(=O)OCc1ccccc1)C(=O)OCc1ccccc1 | i | i | i | i | i | nt
CC(=O)NC1C(=O)N(CCc2ccccc2)c2ccc(Br)cc21 (stereo unspecified) | nt | i | 71.9 | nt | i | nt
N=c1n(CC(=O)c2cccc([N+](=O)[O-])c2)c2ccccc2n1Cc1ccccc1 | i | i | i | i | nt | nt
COc1cccc(NC(=O)c2cc([N+](=O)[O-])ccc2NCc2cccnc2)c1 | i | i | i | i | -6.7 | 0.03
CC1(C)N([O-])C2=C(CCCC2)[N+]1=O | i | i | nt | i | i | nt
CC(=O)Nc1cccc(C(=O)/C=C/c2ccc(F)cc2)c1 | i | i | nt | i | -3.7 | 0.053
Cc1nn(C)c(C)c1S(=O)(=O)N1CCC(CO)(CC2CCCCO2)CC1 (stereo unspecified) | i | i | nt | i | i | nt
